Experimental data reported in ChEMBL document CHEMBL1136237, “2-piperidin-4-yl-benzimidazoles with broad spectrum antibacterial activities” (2003).
≈ marks a conversion by molar mass, not a printed value.

Assays:
[1] = test system: Escherichia coli; test: Antibacterial activity determined against Escherichia coli; format: functional
Method in brief: (§1)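 Broth microdilution: an overnight-culture bacterial suspension was added to compound in 2.5% DMSO in water, giving a final inoculum of about 10^2–10^3 CFU/well. Plates were incubated 20–24 h at 37 °C, and growth relative to a no-compound control was read as A595. MIC was given as a range: complete inhibition at the upper concentration, viable cells at the lower.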

[2] = test system: Staphylococcus aureus; test: Antibacterial activity determined against Staphylococcus aureus; format: functional; method in brief: as §1
[3] = Inhibition of bacterial transcription/translation
[4] = test system: Candida albicans; test: Antifungal activity determined against Candida albicans 10231; format: functional
Method in brief: as §1, with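 “Candida albicans:” for “Broth microdilution:”, “yeast” for “bacterial”, “40–48” for “20–24”, “25” for “37”, “versus” for “relative to”, “higher” for “upper”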

[5] = test system: Enterococcus faecium; test: Antibacterial activity determined against Enterococcus faecium ATCC 6569; format: functional; method in brief: as §1
[6] = test system: Enterococcus faecium; test: Antibacterial activity determined against Enterococcus faecium ATCC 882; format: functional; method in brief: as §1
[7] = test system: Escherichia coli; test: Antibacterial activity determined against gram-negativeE. coli 25922; format: functional; method in brief: as §1
[8] = test system: Enterococcus faecalis; test: Antibacterial activity determined against Enterococcus faecalis ATCC 11823; format: functional; method in brief: as §1
[9] = test system: Enterococcus faecalis; test: Antibacterial activity determined against Enterococcus faecalis ATCC 23241; format: functional; method in brief: as §1
[10] = test system: Enterococcus faecalis; test: Antibacterial activity determined against Enterococcus faecalis ATCC 4200; format: functional; method in brief: as §1
[11] = test system: Enterococcus faecalis; test: Antibacterial activity determined against Enterococcus faecalis ATCC 49757; format: functional; method in brief: as §1
[12] = test system: Enterococcus hirae; test: Antibacterial activity determined against gram-positive Enterococcus hirae 29212; format: functional; method in brief: as §1
[13] = test system: Klebsiella pneumoniae; test: Antibacterial activity determined against gram-negativeK. pneumoniae 13383; format: functional; method in brief: as §1
[14] = test system: Proteus vulgaris; test: Antibacterial activity determined against gram-negativeP. vulgaris 8427; format: functional; method in brief: as §1
[15] = test system: Pseudomonas aeruginosa; test: Antibacterial activity determined against gram-negativeP. aeruginosa 25416; format: functional; method in brief: as §1
[16] = test system: Staphylococcus aureus; test: Antibacterial activity determined against gram-positive Staphylococcus aureus 13709; format: functional; method in brief: as §1
[17] = test system: Streptococcus pyogenes; test: Antibacterial activity determined against gram-positive Streptococcus pyogenes 49399; format: functional; method in brief: as §1
[18] = test system: Streptococcus pneumoniae; test: Antibacterial activity determined against gram-positive Streptococcus pneumoniae 6303; format: functional; method in brief: as §1
[19] = test system: Enterococcus faecalis; test: Antibacterial activity determined against Enterococcus faecalis ATCC 828; format: functional; method in brief: as §1

Row | SMILES | MIC [1] | MIC [2] | IC50 [3] | MIC [4] | MIC [5] | MIC [6] | MIC [7] | MIC [8] | MIC [9] | MIC [10] | MIC [11] | MIC [12] | MIC [13] | MIC [14] | MIC [15] | MIC [16] | MIC [17] | MIC [18] | MIC [19]
1 | NC[C@@H]1O[C@H](O[C@H]2[C@@H](O)[C@H](O[C@@H]3[C@@H](O)[C@H](N)C[C@H](N)[C@H]3O[C@H]3O[C@H](CO)[C@@H](O)[C@H](O)[C@H]3N)O[C@@H]2CO)[C@H](N)[C@@H](O)[C@@H]1O [PAROMOMYCIN] | 3 µM (≈ 1.85 µg/mL) | 1 µM (≈ 0.616 µg/mL) | 0.56 µM |  |  |  |  |  |  |  |  |  |  |  |  |  |  |  | 
2 | O=C1c2ccccc2C(=O)N1Cc1ccc(Cn2c(C3CCNCC3)nc3cc(Cl)c(Cl)cc32)cc1 | 6 µM (≈ 3.12 µg/mL) | 6 µM (≈ 3.12 µg/mL) | > 100 µM | 50 µM (≈ 26 µg/mL) | 3 µM (≈ 1.56 µg/mL) | 6 µM (≈ 3.12 µg/mL) | 6 µM (≈ 3.12 µg/mL) | 3 µM (≈ 1.56 µg/mL) | 6 µM (≈ 3.12 µg/mL) | 6 µM (≈ 3.12 µg/mL) | 6 µM (≈ 3.12 µg/mL) | 3 µM (≈ 1.56 µg/mL) | 25 µM (≈ 13 µg/mL) | 25 µM (≈ 13 µg/mL) | 12 µM (≈ 6.23 µg/mL) | 6 µM (≈ 3.12 µg/mL) | 12 µM (≈ 6.23 µg/mL) | 6 µM (≈ 3.12 µg/mL) | 6 µM (≈ 3.12 µg/mL)
3 | Clc1cc2nc(C3CCNCC3)n(Cc3ccc(CN4CCNCC4)cc3)c2cc1Cl | 12 µM (≈ 5.5 µg/mL) | 6 µM (≈ 2.75 µg/mL) | > 100 µM | 50 µM (≈ 22.9 µg/mL) | 6 µM (≈ 2.75 µg/mL) | 6 µM (≈ 2.75 µg/mL) | 12 µM (≈ 5.5 µg/mL) | 12 µM (≈ 5.5 µg/mL) | 6 µM (≈ 2.75 µg/mL) | 12 µM (≈ 5.5 µg/mL) | 12 µM (≈ 5.5 µg/mL) | 3 µM (≈ 1.38 µg/mL) | 6 µM (≈ 2.75 µg/mL) | 12 µM (≈ 5.5 µg/mL) | 12 µM (≈ 5.5 µg/mL) | 6 µM (≈ 2.75 µg/mL) | 6 µM (≈ 2.75 µg/mL) | 12 µM (≈ 5.5 µg/mL) | 6 µM (≈ 2.75 µg/mL)
4 | Clc1cc2nc(C3CCNCC3)n(Cc3ccc(CBr)cc3)c2cc1Cl | > 100 µM | > 100 µM | > 100 µM |  |  |  |  |  |  |  |  |  |  |  |  |  |  |  | 
5 | CCn1c(C2CCNCC2)nc2cc(Cl)c(Cl)cc21 | > 100 µM | > 100 µM | > 100 µM |  |  |  |  |  |  |  |  |  |  |  |  |  |  |  | 
6 | Fc1ccc(Cn2c(C3CCNCC3)nc3cc(Cl)c(Cl)cc32)cc1 | > 100 µM | > 100 µM | > 100 µM |  |  |  |  |  |  |  |  |  |  |  |  |  |  |  | 
7 | NCCNCc1ccc(Cn2c(C3CCNCC3)nc3cc(Cl)c(Cl)cc32)cc1 | 12 µM (≈ 5.19 µg/mL) | 6 µM (≈ 2.59 µg/mL) | 12 µM | > 100 µM | 6 µM (≈ 2.59 µg/mL) | 12 µM (≈ 5.19 µg/mL) | 12 µM (≈ 5.19 µg/mL) | 6 µM (≈ 2.59 µg/mL) | 12 µM (≈ 5.19 µg/mL) | 12 µM (≈ 5.19 µg/mL) | 12 µM (≈ 5.19 µg/mL) | 3 µM (≈ 1.3 µg/mL) | 12 µM (≈ 5.19 µg/mL) | 25 µM (≈ 10.8 µg/mL) | 12 µM (≈ 5.19 µg/mL) | 6 µM (≈ 2.59 µg/mL) | 6 µM (≈ 2.59 µg/mL) | 12 µM (≈ 5.19 µg/mL) | 12 µM (≈ 5.19 µg/mL)
8 | NC1CCN(Cc2ccc(Cn3c(C4CCNCC4)nc4cc(Cl)c(Cl)cc43)cc2)CC1 | 50 µM (≈ 23.6 µg/mL) | 6 µM (≈ 2.83 µg/mL) | 60 µM | 50 µM (≈ 23.6 µg/mL) | 6 µM (≈ 2.83 µg/mL) | 12 µM (≈ 5.67 µg/mL) | 50 µM (≈ 23.6 µg/mL) | 12 µM (≈ 5.67 µg/mL) | 12 µM (≈ 5.67 µg/mL) | 12 µM (≈ 5.67 µg/mL) | 12 µM (≈ 5.67 µg/mL) | 3 µM (≈ 1.42 µg/mL) | 25 µM (≈ 11.8 µg/mL) | 25 µM (≈ 11.8 µg/mL) | 12 µM (≈ 5.67 µg/mL) | 6 µM (≈ 2.83 µg/mL) | 6 µM (≈ 2.83 µg/mL) | 25 µM (≈ 11.8 µg/mL) | 12 µM (≈ 5.67 µg/mL)

Continued, values first:

Row | MIC [1] | MIC [2] | IC50 [3] | MIC [4] | MIC [5] | MIC [6] | MIC [7] | MIC [8] | MIC [9] | MIC [10] | MIC [11] | MIC [12] | MIC [13] | MIC [14] | MIC [15] | MIC [16] | MIC [17] | MIC [18] | MIC [19] | SMILES
9 | > 100 µM | 50 µM (≈ 20.3 µg/mL) | > 100 µM |  |  |  |  |  |  |  |  |  |  |  |  |  |  |  |  | O=[N+]([O-])c1ccc(Cn2c(C3CCNCC3)nc3cc(Cl)c(Cl)cc32)cc1
10 | 12 µM (≈ 5.3 µg/mL) | 12 µM (≈ 5.3 µg/mL) | > 100 µM |  |  |  |  |  |  |  |  |  |  |  |  |  |  |  |  | Clc1cc2nc(C3CCNCC3)n(Cc3ccc(Cn4cncn4)cc3)c2cc1Cl
11 | 6 µM (≈ 3.1 µg/mL) | 6 µM (≈ 3.1 µg/mL) | > 100 µM | > 100 µM | 12 µM (≈ 6.2 µg/mL) |  | 6 µM (≈ 3.1 µg/mL) | 6 µM (≈ 3.1 µg/mL) |  | 25 µM (≈ 12.9 µg/mL) | 50 µM (≈ 25.8 µg/mL) | 1 µM (≈ 0.517 µg/mL) | 6 µM (≈ 3.1 µg/mL) | 12 µM (≈ 6.2 µg/mL) | 25 µM (≈ 12.9 µg/mL) | 6 µM (≈ 3.1 µg/mL) | 3 µM (≈ 1.55 µg/mL) | 6 µM (≈ 3.1 µg/mL) | 50 µM (≈ 25.8 µg/mL) | NCCCCCCCCNCc1ccc(Cn2c(C3CCNCC3)nc3cc(Cl)c(Cl)cc32)cc1
12 | 12 µM (≈ 5.67 µg/mL) | 6 µM (≈ 2.83 µg/mL) | > 100 µM | > 100 µM | 6 µM (≈ 2.83 µg/mL) | 12 µM (≈ 5.67 µg/mL) | 12 µM (≈ 5.67 µg/mL) | 12 µM (≈ 5.67 µg/mL) | 12 µM (≈ 5.67 µg/mL) | 12 µM (≈ 5.67 µg/mL) | 6 µM (≈ 2.83 µg/mL) | 3 µM (≈ 1.42 µg/mL) | 12 µM (≈ 5.67 µg/mL) | 25 µM (≈ 11.8 µg/mL) | 25 µM (≈ 11.8 µg/mL) | 6 µM (≈ 2.83 µg/mL) | 6 µM (≈ 2.83 µg/mL) | 12 µM (≈ 5.67 µg/mL) | 12 µM (≈ 5.67 µg/mL) | Clc1cc2nc(C3CCNCC3)n(Cc3ccc(CN4CCCNCC4)cc3)c2cc1Cl
13 | 6 µM (≈ 2.84 µg/mL) | 3 µM (≈ 1.42 µg/mL) | > 100 µM | 25 µM (≈ 11.8 µg/mL) | 3 µM (≈ 1.42 µg/mL) | 3 µM (≈ 1.42 µg/mL) | 6 µM (≈ 2.84 µg/mL) | 3 µM (≈ 1.42 µg/mL) | 3 µM (≈ 1.42 µg/mL) | 3 µM (≈ 1.42 µg/mL) | 3 µM (≈ 1.42 µg/mL) | 1 µM (≈ 0.473 µg/mL) | 6 µM (≈ 2.84 µg/mL) | 12 µM (≈ 5.68 µg/mL) | 25 µM (≈ 11.8 µg/mL) | 3 µM (≈ 1.42 µg/mL) | 3 µM (≈ 1.42 µg/mL) | 6 µM (≈ 2.84 µg/mL) | 3 µM (≈ 1.42 µg/mL) | CCCCCCNCc1ccc(Cn2c(C3CCNCC3)nc3cc(Cl)c(Cl)cc32)cc1
